Screening results deposited in PubChem by several laboratories.
This is a sample that favours compounds with a hit; in the whole collection about 2.4% have one here.
MC4R antag cAMP: MC4R antagonists of cAMP signaling, primary screen, cell-based, TR-FRET, antagonist arm of biased-ligand search; Melanocortin receptor 4 (Homo sapiens), P32245; MC4R-expressing cells, MTII-stimulated cAMP, LANCE TR-FRET; inhibition, % at 6.5 µM; 360,000 tested, 0.48% active;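 active = inhibition above its plate's cutoff, the mean of tested wells on that plate plus 3 SD, cut at about 29% in these data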
Target sequence (P32245 whole entry, looked up): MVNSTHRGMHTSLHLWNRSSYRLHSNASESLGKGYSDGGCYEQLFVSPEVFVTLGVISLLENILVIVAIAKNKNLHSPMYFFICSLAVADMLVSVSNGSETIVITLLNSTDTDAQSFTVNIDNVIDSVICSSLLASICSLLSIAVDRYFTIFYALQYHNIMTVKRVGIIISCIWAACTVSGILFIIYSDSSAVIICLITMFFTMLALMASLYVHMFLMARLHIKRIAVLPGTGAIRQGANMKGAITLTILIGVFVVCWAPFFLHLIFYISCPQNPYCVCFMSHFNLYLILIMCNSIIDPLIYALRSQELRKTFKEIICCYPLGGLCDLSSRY
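Material: U2OS-MC4R stable cell line | Reagent: Melanotan II challenge after compound preincubation | Doses: One concentration, 6.5 µM nominal | Incubation: 30-min compound preincubation, 1-h Melanotan II challenge, 1-h detection, room temperature | Signal: TR-FRET cAMP assay | Replicates: One well per compound, no replicates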
TbMetRS inhib: T. brucei MetRS inhibitors, primary screen, biochemical, luminescence; methionyl-tRNA synthetase (Trypanosoma brucei brucei); purified T. brucei MetRS, ATP depletion, Kinase-Glo luminescence; inhibition, % at 11.9 µM; 360,000 tested, 0.4% active;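 active = inhibition above a per-plate cutoff of the control wells' mean inhibition plus 3 SD, cut at about 5.5% in these data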
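Material: T. brucei methionyl-tRNA synthetase, purified; reagent: substrates ATP, L-methionine and bulk Escherichia coli tRNA; dosing: 11.9 µM single point; timing: 15 min plus 2 h at 25 °C; detection: luminescence of leftover ATP; evaluation: % inhibition; control set: DMSO-only wells as low control; replicates: singlicate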
H9c2 TAG inh: inhibitors of triacylglycerol accumulation, primary screen, cell-based, uHTS, fluorescence, H9c2 | H9c2 cells, Nile Red lipid (TAG) fluorescence; cells loaded with 200 µM oleic acid | inhibition, % at 12.5 µM | 230,000 tested, 0.66% active;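 active = pattern-corrected inhibition of lipid staining of at least 50% with the nuclear-stain viability signal not falling by more than 50%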
MC4R ag barr: MC4R agonists recruiting beta-arrestin, primary screen, cell-based, luminescence, agonist arm of biased-ligand search. U2OS MC4R beta-arrestin complementation; percent of melanotan II response, DMSO zero. Melanocortin receptor 4 (Homo sapiens), P32245. activation, % at 8.9 µM. 360,000 tested, 0.98% active;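 active = activation above a per-plate cutoff, the mean activation of sample wells on that plate plus 3 SD, cut at about 8% in these data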
NTR1 agonist: agonists of human NTR1, primary screen, imaging, U2OS cells, beta-arrestin-GFP, high content; NTR1-U2OS beta-arrestin-GFP spot imaging, agonist mode; activation, % at 20 µM; 330,000 tested, 0.17% active;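 active = activation at or above 40% of the spot to cytoplasm intensity ratio, with at least 20 cells analyzed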
aDG glyco up: activators of alpha-DG glycosylation, primary screen, uHTS, Pro5-aDG cells, AlphaScreen; AID 624168, 2012; activation, % at 10 µM; 360,000 tested, 0.22% active; alpha-DG glycosylation AlphaScreen (IIH6); 0% Pro5, 100% B10-LARGE cell signal;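 active = activation of at least 8% versus controls, or a plate z-score of at least 8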;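 note: Pro5 are CHO cells carrying HIG-tagged alpha-DG that lacks glycosylation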
aDG conf: alpha-DG glycosylation enhancers, retest, confirmation, single concentration, Pro5-aDG cells | AID 651671, 2012 | shares compounds with aDG glyco up | 600 tested, 17% active | activation, % at 10 µM (by protocol) | IIH6 AlphaLISA; scaled to LARGE-overexpressing B10 cells as 100%;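 active = activation of at least 7% in one or more replicates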;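 note: cells exposed to compound for two days before detection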
Numbers stand for hits; . = inactive; / = not tested or not shown.

SMILES	MC4R antag cAMP	TbMetRS inhib	H9c2 TAG inh	MC4R ag barr	NTR1 agonist	aDG glyco up	aDG conf
COc1cccc(C(C)(O)c2nc(-c3cccc(C#N)c3)cs2)c1 (configuration not stated)	.	.	.	.	/	.	/
CCCCC(=O)Nc1ccc(NC(=O)c2ccc([N+](=O)[O-])cc2Cl)cc1OC	.	.	.	.	.	12	.
CC/C(=N\NC(=S)Nc1cc(C)ccc1C)c1ccc(OC(F)F)cc1	.	.	.	.	.	5.7	.
Cc1ccc(NC(=O)C2(C)CCN2C(=O)C2CCCCC2)cc1C (configuration not stated)	.	.	.	.	/	.	/
CCn1c(SCC(=O)NC2CCCCC2)nc2c(c1=O)SCC2	.	.	.	.	.	.	/
COc1ccccc1NC(=O)c1oc2ccccc2c1NC(=O)c1cc(OC)c(OC)c(OC)c1	.	.	/	.	.	.	/
O=C(CNC(=O)c1ccccc1)N/N=C/c1ccc([N+](=O)[O-])s1	.	.	.	.	.	12	5.5
CC12CCC(=O)C=C1CCC1C2CCC2(C)C(c3csc(N)n3)CCC12 (configuration not stated)	.	.	.	.	/	7.0	.
COc1ccc(OC)c(C2c3[nH]c4ccccc4c3C[C@H]3C(=O)N(C4CC4)CC(=O)N23)c1 (some centres not stated)	.	.	/	.	.	.	/
O=C(CCN1N=C(c2ccccc2)CCC1=O)NC1CCCC1	.	.	/	.	.	3.0	.
CN(C)CCCNS(=O)(=O)c1ccc(NC2CCCCCC2)c([N+](=O)[O-])c1	.	.	/	.	.	3.3	4.9
COc1ccc(Cc2c(-c3ccc(OC)c(OC)c3)nc3cc(C)c(Br)c(C)n23)c(C)c1	/	.	/	/	/	.	/
COC(=O)C[C@H]1N(S(=O)(=O)c2ccc(C)cc2)C(C(C)C)CC1(C(=O)OC)C(=O)OC (some centres not stated)	/	.	/	/	/	.	/
O=S(=O)(c1cc(C(F)(F)F)ccc1Cl)N1CCN(c2ncnc3ccccc23)CC1	.	.	.	.	.	4.5	.
COC(=O)c1ccc(CSc2ccc3nnc(-c4ccccn4)n3n2)o1	.	.	.	.	.	4.7	.
CCc1c(C(=O)N/N=C/c2ccc(OCc3ccc(F)cc3)c(OC)c2)nnn1-c1nonc1N	.	.	/	.	.	3.5	.
O=C1NC[C@@H](CCCCN2CCN(Cc3ccccc3)C(=O)C2=O)N(CC2CCCCC2)C1=O	/	.	/	/	/	.	/
COc1cc(/C=N/NC(=O)CSc2cc(C)c(Br)cc2C)ccc1O	.	.	.	.	.	.	/
Cc1sc(NC(=O)c2cccc(N3C(=O)CCC3=O)c2)nc1-c1ccccc1	.	.	.	.	.	.	/
Cc1ccccc1NC(=O)C1C(=O)Nc2ccccc2C(=O)N1Cc1ccccc1 (configuration not stated)	/	.	/	/	/	.	/
CC(C)NC(=O)N(C)C[C@H]1Oc2ncc(Br)cc2C(=O)N([C@H](C)CO)C[C@@H]1C	.	.	.	.	/	.	/
CCc1ccccc1NC(=O)c1ccc([N+](=O)[O-])s1	.	.	.	.	.	13	.
Cc1nn(Cc2c(Cl)cccc2Cl)c(C)c1NC(=O)c1cnn2c(C(F)F)cc(-c3ccccc3)nc12	.	.	.	.	.	.	/
CCCCc1ccc(NC(=O)C(=O)NCCN2CCN(Cc3ccc([N+](=O)[O-])cc3)CC2)cc1	.	.	.	.	.	6.6	.
CCOc1ccc2ncc(S(=O)(=O)c3ccccc3)c(N3CCN(c4ccccc4)CC3)c2c1	.	.	.	.	.	.	/
